# Laboratory results: ChEMBL document CHEMBL2150903, “Synthesis and screening of novel vitamin E derivatives for anticancer functions” (Eur J Med Chem, 2012)
# pEC50: −log10 of the molar value. The source made the active and inactive calls. No cut-off for these calls is given here.
# How the values were obtained:
# Type in all cases: functional, cell-based
# MCF7 [1] = experiment: Induction of apoptosis in human MCF7 cells assessed as PARP cleavage at 20 uM after 15 hrs by Western blot analysis
# In short: (§1)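 Cells grown in MEM with 10% FBS, glutamine, penicillin/streptomycin, non-essential amino acids and 2× MEM vitamins; serum cut to 2% for treatment. Compounds dissolved in DMSO (40 mM stock); DMSO vehicle control. Treatment 15 h, then Western blot of whole-cell extracts for PARP cleavage. Primary antibody in 0.1% BSA/TBST overnight at 4 °C, then HRP-conjugated secondary. Two separate experiments.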
# MDA-MB-231 [2] = experiment: Induction of apoptosis in human MDA-MB-231 cells assessed as PARP cleavage at 20 uM after 15 hrs by Western blot analysis; in short: as §1
# Mus musculus = organism: Mus musculus; experiment: Induction of apoptosis in mouse 66cl-4GFP cells assessed as PARP cleavage at 20 uM after 15 hrs by Western blot analysis; in short: as §1
# MCF7 [3] = experiment: Induction of apoptosis in human MCF7 cells at 40 uM by AnnexinV/PI/FITC-based flow cytometric analysis
# MDA-MB-231 [4] = experiment: Induction of apoptosis in human MDA-MB-231 cells at 20 and 40 uM by […]
# MCF7 [5] = experiment: Induction of apoptosis in human MCF7 cells at 20 uM by AnnexinV/PI/FITC-based flow cytometric analysis
# MDA-MB-231 [6] = experiment: Induction of apoptosis in human MDA-MB-231 cells by AnnexinV/PI/FITC-based flow cytometric analysis
# MCF7 [7] = experiment: Induction of apoptosis in human MCF7 cells by AnnexinV/PI/FITC-based flow cytometric analysis
Compound,pEC50 (MDA-MB-231 [6]),pEC50 (MCF7 [7]),Activity (MCF7 [1]),Activity (MDA-MB-231 [2]),Activity (Mus musculus),Activity (MCF7 [3]),Activity (MDA-MB-231 [4]),Activity (MCF7 [5])
CC(C)CCC[C@@H](C)CCC[C@@H](C)CCC[C@]1(C)CCc2cc(O)c(F)cc2O1,,,inactive,inactive,inactive,,,
Cc1c(C)c2c(c(C)c1OCC(=O)O)CC[C@@](C)(COCCC(C)CCCC(C)CCCC(C)C)O2 (mixture of isomers),4.74,4.68,Active,Active,Active,Active,Active,Active
Cc1c(C)c2c(c(C)c1OCC(=O)O)CC[C@](C)(COCCC(C)CCCC(C)CCCC(C)C)O2 (mixture of isomers),4.80,4.54,Active,Active,Active,Active,Active,
CC(C)CCCC(C)CCCC(C)CCOCC1(C)CCc2cc(OCC(=O)O)c(F)cc2O1 (racemic),4.57,4.46,Active,Active,Active,Active,Active,
CC(C)CCCC(C)CCCC(C)CCOCC1(C)CCc2cc(O)c(F)cc2O1 (racemic),,,Active,,,,,

# Now from value to molecule, other results behind:
pEC50 (MDA-MB-231 [6]),pEC50 (MCF7 [7]),Compound,Activity (MCF7 [1]),Activity (MDA-MB-231 [2]),Activity (Mus musculus),Activity (MCF7 [3]),Activity (MDA-MB-231 [4]),Activity (MCF7 [5])
4.47,4.22,CC(C)CCCC(C)CCCC(C)CCCC1(C)CCc2cc(OCC(=O)O)c(F)cc2O1 (racemic),Active,,Active,,,
4.46,4.29,Cc1c(C)c2c(c(C)c1OCC(=O)O)CC[C@@](C)(CCC[C@H](C)CCC[C@H](C)CCCC(C)C)O2 [.ALPHA.-TOCOPHERYLOXYACETIC ACID],Active,Active,Active,Active,Active,Active
